# Source: PubChem BioAssay (several laboratories)
# Hits are enriched below; roughly 4.1% of the tested compounds scored in any of these assays.
# KCNQ1 act: potentiators or activators of human KCNQ1 potassium channel | P51787 | CHO-K1 KCNQ1, thallium flux FluxOR fluorescence; stronger effect = higher value | B-score at 10 µM | hit rate 0.35% among 310,000;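 active = fluorescence ratio B-score, a plate-corrected score, at least three library SD, with initial intensity B-score within 5 SD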
#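 System: Stable KCNQ1 CHO-K1 line | Incubation: 90 min dye loading and 20 min compound exposure, both at room temperature | Measure: Ratio B score | Medium: Assay buffer for compound exposure, DMSO matched across wells | Compound dosing: Single-concentration screen | Probe or stimulus: K+/Tl+ depolarizing stimulus | Measured by: Kinetic FluxOR fluorescence, 10 s baseline plus 110 s post-stimulus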
# KCNK3 block: human KCNK3 channel inhibition, primary screen; O14649; CHO-KCNK3 thallium flux, FluxOR fluorescence; stronger effect = lower value; B-score at 10 µM; hit rate 0.84% among 340,000;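 active = B-score under library mean minus 4 SD, starting fluorescence ratio at most library mean plus 5 SD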;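 also: more negative B-score means stronger inhibition of thallium flux through KCNK3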
# KCNQ1 block: inhibitors of human KCNQ1 potassium channel | P51787 | CHO-K1 KCNQ1, FluxOR thallium flux fluorescence; stronger effect = higher value | B-score at 10 µM | hit rate 1.3% among 310,000 | AID 2642;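 active = compounds whose thallium flux B-score, printed positive for inhibition, exceeds three library SD while starting fluorescence stays within three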;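 also: channel opened by potassium depolarization with thallium stimulus after 20 min compound exposure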
# Cl transport mod: KCC2 (human) Cl- transport modulation. Q9H2X9. KCC2 cells, thallium flux FluoZin-2 fluorescence. B-score of Tl+ flux slope (higher = more flux/activation; lower = inhibition) at 10 µM. hit rate 2.2% among 190,000;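 active = thallium flux slope and its plate-corrected score both differing from the plate sample mean at a set confidence after two filtering rounds, in either direction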;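 also: slope of fluorescence scaled to starting intensity during 10 to 20 s after thallium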
# hERG rescue: compounds protecting human hERG from proarrhythmic drug block. Q12809. CHO-hERG, FluxOR thallium flux, dofetilide IC70 present. activation (rescue from dofetilide block), less the hit threshold, % at 10 µM. hit rate 0.51% among 310,000. AID 1511;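 active = activation above the mean of controls blocked by dofetilide plus 5 SD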;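 also: thallium influx through hERG after potassium depolarization seen as dye fluorescence rise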
# KCNK9 block: inhibitors of human KCNK9 two-pore domain potassium channel | Q9NPC2 | HEK293 KCNK9, FluxOR thallium flux fluorescence; stronger effect = lower value | B-score at 10 µM | hit rate 1.2% among 310,000 | AID 488922;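 active = ratio B-score over 3 SD below the library mean, with starting fluorescence within 5 SD of its mean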;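 also: negative B-score means less thallium flux so channel inhibition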
# Target sequence (Q9NPC2 whole entry, looked up, the tested form may be a part): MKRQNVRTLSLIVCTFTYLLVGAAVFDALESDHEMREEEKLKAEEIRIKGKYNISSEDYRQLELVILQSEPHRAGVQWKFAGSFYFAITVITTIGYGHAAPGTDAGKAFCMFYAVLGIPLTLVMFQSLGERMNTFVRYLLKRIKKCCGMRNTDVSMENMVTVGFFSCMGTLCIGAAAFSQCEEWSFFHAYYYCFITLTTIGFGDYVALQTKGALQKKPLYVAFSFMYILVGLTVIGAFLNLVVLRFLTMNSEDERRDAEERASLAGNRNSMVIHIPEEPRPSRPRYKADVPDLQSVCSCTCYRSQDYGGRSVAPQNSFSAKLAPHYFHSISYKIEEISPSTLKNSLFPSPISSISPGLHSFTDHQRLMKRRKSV
# Numbers without * were called inactive; i = inactive; / = not tested or not shown; ! = not confirmed by another sample.
SMILES,KCNQ1 act,KCNK3 block,KCNQ1 block,Cl transport mod,hERG rescue,KCNK9 block
CCN(CC(=O)Nc1ccc(NC(C)=O)cc1)C(=O)c1ccc(COc2ccccc2)o1,/,i,/,/,/,/
COCCNC(=O)C(c1ccc(F)cc1)N(Cc1ccccc1)C(=O)CCC(=O)Nc1nccs1 (centres undefined),i,i,i,/,-11,i
O=C(Nc1ccccc1)OCCN1CCN(Cc2ccccc2)CCC1=O,i,i,i,-0.38,-4,i
COc1ccc(-c2cc(C(F)(F)F)nc(S(C)(=O)=O)n2)cc1,i,i,6*,0.19,-11,i
CCCCCC(=O)Nc1cccc(-c2nc3ncccc3o2)c1,i,i,i,-0.054,-18,-7.4*
CC(C)N(C)Cc1cn(C)nc1-c1ccc(Oc2ccccc2)cc1,i,i,i,/,-5,i
COc1ccc2c(c1)O[C@H](c1ccc3c(c1)OCO3)[C@@H](OC(=O)Nc1cc(OC)c(OC)c(OC)c1)C2=O,i,/,i,0.82,-8,i
Cn1c(=O)c2c(SCC(=O)NC3CCCC3)nc(CC(C)(C)C)nc2n(C)c1=O,i,i,i,/,-6,i
Cc1ccc(/C=N/n2c(COc3ccccc3)n[nH]c2=S)s1,i,i,i,16*,-9,i
O=C(Nc1ccc2[nH]c(=S)sc2c1)c1ccccc1,12*,i,i,44*,-7,i
CN(C)c1ccc(N/C=C/C(=O)c2ccc(F)cc2)cc1,i,i,i,0.14,-5,i
Cc1cc(C(=O)N2CCc3c([nH]c4ccccc34)C2c2cccc(Cl)c2)nn1C (centres undefined),i,i,i,/,-2,-7.4*
CCN(c1cccc(C(F)(F)F)c1)S(=O)(=O)c1ccc2c(c1)CCN2C(C)=O,i,i,i,/,-6,i
Cc1nnc(NC(=O)CN2CCN(Cc3ccccc3)CC2)s1,i,i,i,/,-7,i
O=C(Nc1nc(-c2cccnc2)cs1)c1ccccc1Cl,i,i,i,0.79,41*,i
O=C(Nc1ccc2c(c1)Cc1ccccc1-2)c1ccccc1F,i,i,i,/,-3,i
CCCCc1nc2ccccc2c(=O)n1NC(=O)c1c(O)c2c(n(CC(C)C)c1=O)CCCC2,i,i,6*,-2.2,-4,i
CCCCc1c(C)nc2ccc(Br)cc2c1SCCC#N,i,/,i,-0.57,-10,-7.7*
COc1cc(OC)cc(-c2nnc(Nc3nc4c(F)cccc4s3)o2)c1,22*,i,i,9.1*,5.9*,i
COc1ccc(CC(=O)NCc2nn(-c3ccccc3)nc2C)cc1OC,i,i,i,-0.85,-5,i
O=C1CCN(S(=O)(=O)c2cc(C(F)(F)F)ccc2Cl)CC1,/,i,/,/,/,/
CCCc1cc(=O)n2[nH]c(C)c(-c3ccc(OC)cc3)c2n1,i,i,i,/,-7,i
CC1CCc2c(sc3[nH]c(=S)n(C)c(=O)c23)C1 (centres undefined),74*,i,i,/,52*,i
O=c1cc(-c2ccccc2)cc(-c2ccccc2)n1O,23*,i,i,/,18*,i
CCOC(=O)c1c(NC(C)=O)sc2c1CCC(C=NCCCN(CC)CC)=C2Sc1ccccc1,i,-9.6*,i,-1.9,-8,-7.2*
SMILES,KCNQ1 act,KCNK3 block,KCNQ1 block,Cl transport mod,hERG rescue,KCNK9 block
Cc1ccc(OCC(=O)N2N=C(C(F)(F)F)CC2(O)C(C)(C)C)cc1C (centres undefined),i,i,7*,-0.79,-6,i
Cc1cc(C)c(S(=O)(=O)Nn2cnnc2)c(C)c1,i,i,i,0.86,-9,i
Cc1ccc(CN(C)C(=O)c2ccccc2Sc2ccccc2C#N)cc1,i,i,i,/,-14,i
COC(=O)c1ccccc1NC(=S)NC(=O)c1ccc(C)cc1,i,i,i,11*,-4,i
COc1ccc(/C=N/n2c(-c3ccccc3)n[nH]c2=S)cc1,i,i,i,/,-1,i
O=C(O)/C=C/c1ccc(S(=O)(=O)Nc2cccnc2)cc1,i,i,i,/,-9,i
S=c1[nH]nc(C2COc3ccccc3O2)o1 (centres undefined),i,i,i,-6.9*,-1,i
COc1ccc(NC(=O)CN(C)CC(=O)Nc2ccc3c(c2)CCC3)cc1,i,i,i,0.019,-8,i
O=C1CCCN1CCCNC(=S)Nc1cccc2ccccc12,i,i,i,-0.14,-4,i
CCOC(=O)c1c(NC(=O)CSc2nc3cccnc3n2C)sc(C(C)=O)c1C,i,-10*,i,-0.46,-5,i
O=C(COC(=O)CCCOc1ccccc1)NC1CCS(=O)(=O)C1 (centres undefined),i,i,i,/,-6,i
CCOc1ccc(-n2c(-c3ccc(OC)cc3)c[n+]3c2CCCCC3)cc1,i,i,7*,0.97,-25,i
O=C1ON=C(c2ccccc2)/C1=C/c1ccco1,i,i,7*,-0.49,-24,i
N#C/C(=C/c1ccc(N2CCOCC2)o1)c1nc2ccccc2[nH]1,/,i,/,i,/,/
Cc1ccc(-n2nnnc2SC(C)C(N)=O)c(C)c1 (centres undefined),i,i,i,0.39,-9,i
CCCC1(c2ccccc2)NC(=O)N(CC(=O)N(C)Cc2c(F)cccc2Cl)C1=O (centres undefined),i,i,i,/,-7,i
OC(CNCc1ccc(F)cc1)(c1ccc(F)cc1)c1ccc(F)cc1,i,i,i,0.51,-9,-6.6*
c1cncc(-c2nn[nH]n2)c1,i,i,i,-0.33,7.5*,i
O=C(CSc1ncnc2c1cnn2-c1ccc(Cl)cc1)NCc1ccc2c(c1)OCO2,i,i,i,21*,4.7*,i
Cc1ccc(NS(=O)(=O)c2ccc3c(c2)CCC(=O)N3)cc1,/,i,/,/,/,/
CCc1ccc(/C=C\C(=O)N2CCCC2)cc1,i,i,i,/,-6,i
Cn1c(C(=O)NCCCN2CCCCCC2)cc2c(=O)n(C)c3ccccc3c21,/,i,/,-1.5,/,/
